Assay results reported in ChEMBL document CHEMBL3259717, “Synthetic calanolides with bactericidal activity against replicating and nonreplicating Mycobacterium tuberculosis” (J Med Chem, 2014).
Converted amounts (≈) assume the structure as drawn.

Experiments:
[1] = tested on: Mycobacterium tuberculosis; test: Antibacterial activity against replicating form of Mycobacterium tuberculosis MC2 6220 assessed as growth inhibition after 7 days by high-throughput screening assay; assay type: functional; conditions: MC2 6220, 168 h
Outline: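 Attenuated Mtb mc26220 ΔpanCDΔlysA in 7H9 with glycerol, tyloxapol, OADC, casein amino acids, 240 μg/mL L-lysine, 24 μg/mL pantothenate. Mid-log cells diluted to OD580 0.01 in 384-well plates, compound in DMSO, 7 days at 37 °C, 20% O2, 5% CO2. OD580 read; MIC90 = 90% growth inhibition vs DMSO.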

[2] = tested on: Mycobacterium tuberculosis; test: Antibacterial activity against non-replicating form of Mycobacterium tuberculosis MC2 6220 assessed as growth inhibition after 3 days by high-throughput screening assay; assay type: functional; conditions: MC2 6220, 72 h
Outline: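 Log-phase mc26220 washed in PBS/tyloxapol, resuspended in Sauton's-based NR medium (butyrate, 0.5 mM NaNO2, pH 5.0) at OD580 0.1. Compound exposure 3 days at 37 °C, 1% O2, 5% CO2. Then R medium added (5-fold dilution), 7 days outgrowth at 20% O2. OD580 read; MIC90 = 90% inhibition vs DMSO.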

[3] = Cytotoxicity against human HepG2 cells assessed as decrease in ATP signal after 2 days by CellTiter-Glo assay; assay type: cell-based; conditions: read-out: LD50
Outline: (§1)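 HepG2 in DMEM with 10% FBS, pyruvate, glutamine, HEPES and nonessential amino acids, seeded 3000 cells/well in 384-well plates. Compound for 2 days at 1% final DMSO. ATP read by CellTiter-Glo luminescence. LD50 = 50% drop in ATP signal vs DMSO. SI = LD50/MIC90 against replicating Mtb.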

[4] = Selectivity index, ratio of LD50 for human HepG2 cells to MIC90 for replicating form of Mycobacterium tuberculosis mc'2 6220; assay type: toxicity, cell-based; conditions: read-out: Selectivity Index; outline: as §1

Structure (SMILES)	MIC90 [1] [µg/mL]	MIC90 [2] [µg/mL]	CC50 at 48 h [3] [µg/mL]	selectivity ratio [4]
CCCc1cc(=O)oc2cc(C#Cc3ccc(C)cc3)c3c(c12)OC(C)(C)C=C3	> 19	> 19	> 19	
CC1(C)C=Cc2c(c3c(CN4CCOCC4)cc(=O)oc3c3cc([N+](=O)[O-])oc23)O1	< 0.2	< 0.2	1 (≈ 2.42 µM)	> 5
CCCc1cc(=O)oc2cc(N3CCN(C(=O)Nc4ccc(OC(F)(F)F)cc4)CC3)c3c(c12)OC(C)(C)C=C3	> 28	> 28	> 28	
Cc1c(F)c(=O)oc2c1c1c(c3oc([N+](=O)[O-])cc32)C=CC(C)(C)O1	< 0.1	0.2 (≈ 0.579 µM)	> 50	> 510
CCCc1cc(=O)oc2cc(N3CCN(C(=O)Nc4ccc(C(C)C)cc4)CC3)c3c(c12)OC(C)(C)C=C3	> 26	> 26	> 26	
CC1(C)CCc2c3c(c4oc(=O)c5c(c4c2O1)CCCC5)[C@H](O)[C@@H]([N+](=O)[O-])O3	0.4 (≈ 1.03 µM)	0.8 (≈ 2.07 µM)	25 (≈ 64.5 µM)	64
CCCc1cc(=O)oc2c3c(c4c(c12)OC(C)(C)C=C4)O[C@H]([N+](=O)[O-])[C@H]3O (relative stereo)	< 0.2	< 0.2	3 (≈ 8.04 µM)	> 11
CC1(C)CCc2c3c(c4oc(=O)c5c(c4c2O1)CCC5)[C@H](O)[C@@H]([N+](=O)[O-])O3	0.2 (≈ 0.536 µM)	0.4 (≈ 1.07 µM)	25 (≈ 67 µM)	128
CCCc1cc(=O)oc2cc(OCCN3CCCC3)c3c(c12)OC(C)(C)C=C3	19 (≈ 49.5 µM)	> 19	19 (≈ 49.5 µM)	1
CCCc1cc(=O)oc2cc(C#CCOc3ccc(F)cc3)c3c(c12)OC(C)(C)C=C3	> 21	> 21	> 21	
Cc1cc(=O)oc2cc(-c3ccc([N+](=O)[O-])o3)c3c(c12)OC(C)(C)C=C3	> 18	> 18	> 18	
CCCc1cc(=O)oc2cc(N3CCN(C(=O)NCc4ccccc4)CC3)c3c(c12)OC(C)(C)C=C3	> 24	> 24	> 24	
CCCc1cc(=O)oc2cc(N3CCN(C(=O)NC4CCCCC4)CC3)c3c(c12)OC(C)(C)C=C3	> 24	> 24	> 24	
CCCc1cc(=O)oc2c3c(cc(OCCO)c12)O[C@H]([N+](=O)[O-])[C@H]3O (racemic)	< 1	< 1	< 1	
CCCc1cc(=O)oc2c3c(cc(OCCOC(=O)c4cnccn4)c12)O[C@H]([N+](=O)[O-])[C@H]3O (racemic)	< 1	< 1	< 1	
CCCc1cc(=O)oc2cc(C#Cc3ccc(F)cc3)c3c(c12)OC(C)(C)C=C3	> 19	> 19	> 19	
CCCc1cc(=O)oc2cc(N3CCN(C(=O)Nc4ccc(F)cc4)CC3)c3c(c12)OC(C)(C)C=C3	> 25	> 25	> 25	
CCCc1cc(=O)oc2cc(N3CCN(C(=O)Nc4ccccc4Oc4ccccc4)CC3)c3c(c12)OC(C)(C)C=C3	> 28	> 28	> 28	
CCCc1cc(=O)oc2cc(OC3CCCCC3)c3c(c12)OC(C)(C)C=C3	> 18	> 18	> 18	
CCCc1cc(=O)oc2cc(OC3CCCC3)c3c(c12)OC(C)(C)C=C3	> 23	> 23	> 23	
CCCc1cc(=O)oc2c3c(cc(OCCN4CCOCC4)c12)O[C@H]([N+](=O)[O-])[C@H]3C (racemic)	> 21	> 21	> 21	
CCCc1cc(=O)oc2cc(OC(C)C)c3c(c12)OC(C)(C)C=C3	> 16	> 16	> 16	
CCCc1cc(=O)oc2c(C(=O)O)c(O)c3c(c12)OC(C)(C)C=C3	> 17	> 17	> 17	

Structure (SMILES)	MIC90 [1] [µg/mL]	MIC90 [2] [µg/mL]	CC50 at 48 h [3] [µg/mL]	selectivity ratio [4]
CCCc1cc(=O)oc2cc(N3CCN(C(=O)Nc4ccc(C(F)(F)F)cc4)CC3)c3c(c12)OC(C)(C)C=C3	> 27	> 27	> 27	
CCCc1cc(=O)oc2cc(C#CCO)c3c(c12)OC(C)(C)C=C3	> 16	> 16	> 16	
CCCc1cc(=O)oc2cc(OCCN3CCOCC3)c3c(c12)OC(C)(C)C=C3	20 (≈ 50.1 µM)	> 20	20 (≈ 50.1 µM)	
CCCc1cc(=O)oc2cc(N3CCN(C(=O)Nc4ccc(OC)cc4)CC3)c3c(c12)OC(C)(C)C=C3	> 25	> 25	> 25	
CCCc1cc(=O)oc2cc(N3CCN(C(=O)Nc4ccc(C#N)cc4)CC3)c3c(c12)OC(C)(C)C=C3	> 25	> 25	> 25	
CCCc1cc(=O)oc2cc(C#Cc3ccccn3)c3c(c12)OC(C)(C)C=C3	> 19	> 19	> 19	
CCCc1cc(=O)oc2cc(N3CCN(C(=O)Nc4ccc(F)c(Cl)c4)CC3)c3c(c12)OC(C)(C)C=C3	> 26	> 26	> 26	
CCCc1cc(=O)oc2cc(NC(=O)Nc3ccc(F)cc3)c3c(c12)OC(C)(C)C=C3	> 21	> 21		
CCCc1cc(=O)oc2cc(OC3CCN(C(=O)NCc4ccccc4)CC3)c3c(c12)OC(C)(C)C=C3	> 25	> 25	> 25	
CCCc1cc(=O)oc2c1c(OCCN1CCOCC1)cc1oc([N+](=O)[O-])c(CO)c12	100 (≈ 231 µM)	100 (≈ 231 µM)		
CCCc1cc(=O)oc2cc(NCc3ccc(F)cc3)c3c(c12)OC(C)(C)C=C3	> 20	> 20		
Cc1c(Cc2ccccc2)c(=O)oc2c1c1c(c3oc([N+](=O)[O-])cc32)C=CC(C)(C)O1	2 (≈ 4.79 µM)	> 21		
CCCc1cc(=O)oc2c1c(O)cc1oc([N+](=O)[O-])cc12	> 14	> 14		
CCCc1cc(=O)oc2cc(C#Cc3ccc(OC)cc3)c3c(c12)OC(C)(C)C=C3	> 20	> 20	> 20	
CCCc1cc(=O)oc2cc(OC)c3c(c12)OC(C)(C)C=C3	> 15	> 15		
CCCc1cc(=O)oc2c(C(=O)N3CCOCC3)c(O)c3c(c12)OC(C)(C)C=C3	> 20	> 20	> 20	
CCCc1cc(=O)oc2cc(OCCCO)c3c(c12)OC(C)(C)C=C3	> 17	> 17		
CC1(C)C=Cc2c(c3c4c(c(=O)oc3c3cc([N+](=O)[O-])oc23)CCCC4)O1	< 0.2	2 (≈ 5.44 µM)		
CCCc1cc(=O)oc2cc(NCc3ccccc3)c3c(c12)OC(C)(C)C=C3	19 (≈ 50.6 µM)	> 19		
CC1(C)C=Cc2c(c3c(-c4ccccc4)cc(=O)oc3c3cc([N+](=O)[O-])oc23)O1	2 (≈ 5.14 µM)	19 (≈ 48.8 µM)		
CCCc1cc(=O)oc2cc(OCC(=O)NCCc3ccccc3)c3c(c12)OC(C)(C)C=C3	> 22	> 22		
CCCCCCCNC(=O)N1CCN(c2cc3oc(=O)cc(CCC)c3c3c2C=CC(C)(C)O3)CC1	> 25	> 25	> 25	
